Assay results reported in publication PMC8857066 (Bioorganic & medicinal chemistry letters, 2022).
Each block holds one compound with its values, some of them ahead of it.

What was measured:
[1] = biological target: T1, fluorescein-labeled WIL-FL LC dimer (WIL-FL*) (Homo sapiens, UniProt P01721, K101C); details: previous study; cited from earlier work
[2] = biological target: T1, fluorescein-labeled WIL-FL LC dimer (WIL-FL*); experiment: protease-coupled fluorescence polarization; format: biochemical
[3] = biological target: fluorescein-labeled WIL-FL* T46L/F49Y LC dimer (Homo sapiens, UniProt P01721, K101C/T66L); experiment: protease-coupled fluorescence polarization; format: biochemical; details: for increased potency compared to stabilizer 1 in the PCFP assays (up to): highest ratio across the two PCFP assays (WIL-FL* and WIL-FL* T46L/F49Y)
[4] = tested on: unlabeled WIL-FL LC dimer; experiment: proteinase K sensitivity assay, single dose; format: biochemical, human; details: 10 μM stabilizer
Outline: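 Unlabelled WIL-FL LC dimer (2.5 μM) was treated with test compound (10 μM) and proteinase K (50 nM) for 2 h at 37 °C. Remaining intact dimer was quantified by size-exclusion chromatography. Fold protection is the fraction of dimer remaining with compound, corrected for residual dimer in the vehicle (1% DMSO) control. Mean of ≥3 independent replicates ± 1 SD.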

FL LC dimers = details: cited from earlier work

fluorescein-labeled WIL-FL* T46L/F49Y LC dimer, sequence (P01721 20-117 T66L/K101C): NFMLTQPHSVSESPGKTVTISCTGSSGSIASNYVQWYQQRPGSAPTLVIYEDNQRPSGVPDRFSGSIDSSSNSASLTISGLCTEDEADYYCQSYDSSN
T1 sequence (P01721 20-117 K101C): as the sequence (P01721 20-117 T66L/K101C) above, with L47T counted along it

Compound: CCN(CC)c1ccc2c(C)c(CCOC(=O)NCc3ccccc3)c(=O)oc2c1 [2-(7-(diethylamino)-4-methyl-2-oxo-2H-chromen-3-yl)ethyl benzylcarbamate]
improved potency compared to 1 in the PCFP assays [1]: more than ten-fold

Compound: CCN(CC)c1ccc2c(C)c(CCC(=O)NCCc3cccnc3)c(=O)oc2c1 [Compound 11]
potency increase for WIL-FL* compared to stabilizer 1 ([2]; ratio of EC50 values): 2.6 fold
potency increase for WIL-FL* T46L/F49Y compared to stabilizer 1 ([3]; ratio of EC50 values): two-fold
increase in fold protection for unlabeled WIL-FL compared to stabilizer 1 [4]: 0.33

maximal fluorescence polarization compared to compound 1 ([2]; PCFP dose-response (Figure S3)): lower
Compound: CCN(CC)c1ccc2c(C)c(CCNC(=O)CCc3ccccc3)c(=O)oc2c1 [Compound 16]

Compound: CCN(CC)c1ccc2c(C)c(CCNC(=O)NCc3cccc(-c4c[nH]cn4)c3)c(=O)oc2c1 [Compound 21]
increased potency compared to stabilizer 1 in the PCFP assays (up to) [3]: up to 56 fold

Compound: CCN(CC)c1ccc2c(C)c(CCNC(=O)NCc3ccc4ccccc4c3)c(=O)oc2c1 [Compound 23]
increased potency compared to stabilizer 1 in the PCFP assays (up to) [3]: ≤ 150 fold

Compound: CN(C)c1ccc2nc3ccc(=[N+](C)C)cc-3sc2c1 [methylene blue]
stabilization of FL LC dimers (FL LC dimers): do not stabilize FL LC dimers

Compound: O=C(O)c1cc(/N=N/c2ccc(S(=O)(=O)Nc3ccccn3)cc2)ccc1O [sulfasalazine]
stabilization of FL LC dimers (FL LC dimers): do not stabilize FL LC dimers
